ChEMBL document CHEMBL3352316, “Optimization of physicochemical properties and safety profile of novel bacterial topoisomerase type II inhibitors (NBTIs) with activity against Pseudomonas aeruginosa” (Bioorg Med Chem, 2014)
≈ marks a conversion by molar mass, not a printed value.

How the values were obtained:
[1] = Aqueous solubility of the compound; format: physicochemical; conditions: buffer
[2] = biological target: T1, A-type voltage-gated potassium channel KCND3 (Homo sapiens, UniProt Q9UK17); experiment: Inhibition of potassium channel Kv4.3 (unknown origin)
T1 sequence (Q9UK17 whole entry): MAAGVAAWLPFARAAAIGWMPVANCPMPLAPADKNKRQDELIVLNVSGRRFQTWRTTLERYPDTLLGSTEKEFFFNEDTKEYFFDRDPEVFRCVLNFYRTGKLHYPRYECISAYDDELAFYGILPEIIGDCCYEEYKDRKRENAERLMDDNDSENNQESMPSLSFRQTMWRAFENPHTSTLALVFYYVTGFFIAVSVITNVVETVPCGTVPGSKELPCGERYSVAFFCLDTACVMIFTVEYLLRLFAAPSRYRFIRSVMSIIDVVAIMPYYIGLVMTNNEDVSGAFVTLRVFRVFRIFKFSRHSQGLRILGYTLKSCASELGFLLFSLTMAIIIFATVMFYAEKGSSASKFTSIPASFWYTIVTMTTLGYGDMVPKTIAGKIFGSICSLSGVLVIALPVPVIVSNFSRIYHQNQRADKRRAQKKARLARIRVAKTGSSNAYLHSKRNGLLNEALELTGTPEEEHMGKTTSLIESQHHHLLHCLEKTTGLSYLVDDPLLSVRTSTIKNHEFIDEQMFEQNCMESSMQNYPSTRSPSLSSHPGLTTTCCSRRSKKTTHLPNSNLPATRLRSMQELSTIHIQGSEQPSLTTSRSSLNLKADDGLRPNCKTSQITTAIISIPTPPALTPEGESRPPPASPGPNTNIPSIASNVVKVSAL
Outline: (§1)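 Automated IonWorks patch clamp was run on CHO or HEK cells expressing each channel. A channel-specific voltage pulse was applied before compound and again about 3 min after addition.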

[3] = biological target: T2, Potassium/sodium hyperpolarization-activated cyclic nucleotide-gated channel 4 (Homo sapiens, UniProt Q9Y3Q4); experiment: Inhibition of potassium channel HCN4 (unknown origin); outline: as §1
T2 sequence (Q9Y3Q4 whole entry): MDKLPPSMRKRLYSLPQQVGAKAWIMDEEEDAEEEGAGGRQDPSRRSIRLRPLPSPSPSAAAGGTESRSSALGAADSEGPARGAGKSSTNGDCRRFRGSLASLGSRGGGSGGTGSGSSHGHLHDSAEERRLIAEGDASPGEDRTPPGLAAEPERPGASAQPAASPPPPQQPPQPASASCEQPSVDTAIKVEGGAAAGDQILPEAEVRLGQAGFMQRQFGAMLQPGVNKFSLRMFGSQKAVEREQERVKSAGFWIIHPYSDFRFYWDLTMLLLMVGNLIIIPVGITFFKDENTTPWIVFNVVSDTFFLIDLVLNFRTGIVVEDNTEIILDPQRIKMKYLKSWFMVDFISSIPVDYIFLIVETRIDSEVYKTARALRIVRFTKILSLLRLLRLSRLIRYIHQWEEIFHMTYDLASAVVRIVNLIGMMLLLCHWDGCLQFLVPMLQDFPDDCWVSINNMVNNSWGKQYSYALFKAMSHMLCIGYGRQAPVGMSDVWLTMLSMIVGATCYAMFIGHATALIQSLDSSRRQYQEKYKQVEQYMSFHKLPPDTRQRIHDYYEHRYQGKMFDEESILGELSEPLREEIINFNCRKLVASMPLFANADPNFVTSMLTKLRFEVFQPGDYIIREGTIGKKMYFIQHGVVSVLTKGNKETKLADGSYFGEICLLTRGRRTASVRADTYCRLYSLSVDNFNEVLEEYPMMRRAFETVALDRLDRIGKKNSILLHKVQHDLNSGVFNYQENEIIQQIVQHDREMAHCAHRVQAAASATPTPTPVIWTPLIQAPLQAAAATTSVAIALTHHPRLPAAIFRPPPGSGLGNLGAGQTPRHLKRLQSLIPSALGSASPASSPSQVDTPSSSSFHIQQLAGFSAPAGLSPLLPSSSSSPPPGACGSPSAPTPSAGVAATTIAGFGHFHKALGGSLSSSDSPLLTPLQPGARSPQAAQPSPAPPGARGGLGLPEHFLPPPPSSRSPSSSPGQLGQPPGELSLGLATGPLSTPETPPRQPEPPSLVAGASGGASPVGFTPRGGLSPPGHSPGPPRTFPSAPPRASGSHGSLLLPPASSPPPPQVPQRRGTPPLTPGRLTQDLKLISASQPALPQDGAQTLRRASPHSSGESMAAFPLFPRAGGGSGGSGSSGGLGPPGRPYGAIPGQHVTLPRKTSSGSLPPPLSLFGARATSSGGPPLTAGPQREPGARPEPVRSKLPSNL

Klebsiella pneumoniae = experiment: Antimicrobial activity against Klebsiella pneumoniae after 18 to 20 hrs by broth microdilution; format: functional
Outline: (§2)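 Broth microdilution followed CLSI guidelines in Mueller Hinton broth. Inocula were grown 18–20 h at 35 °C on blood agar. Compound in DMSO was tested in doubling dilutions from 64 to 0.06 µg/mL, at 2% DMSO final. Plates were incubated 18–20 h and read at OD 620 nm. MIC was taken as the concentration giving >90% growth inhibition.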

Pseudomonas aeruginosa = experiment: Antimicrobial activity against Pseudomonas aeruginosa clinical isolate after 18 to 20 hrs by broth microdilution; format: functional; outline: as §2
Staphylococcus aureus = experiment: Antimicrobial activity against methicillin-susceptible Staphylococcus aureus after 18 to 20 hrs by broth microdilution; format: functional; outline: as §2
[4] = Bioavailability in rat at 10 mg/kg, […]; format: ADME, organism-based; conditions: in vivo
[5] = biological target: T3, Potassium voltage-gated channel subfamily KQT member 1 (Homo sapiens, UniProt P51787); experiment: Inhibition of potassium channel IKs (unknown origin); outline: as §1
T3 sequence (P51787 whole entry): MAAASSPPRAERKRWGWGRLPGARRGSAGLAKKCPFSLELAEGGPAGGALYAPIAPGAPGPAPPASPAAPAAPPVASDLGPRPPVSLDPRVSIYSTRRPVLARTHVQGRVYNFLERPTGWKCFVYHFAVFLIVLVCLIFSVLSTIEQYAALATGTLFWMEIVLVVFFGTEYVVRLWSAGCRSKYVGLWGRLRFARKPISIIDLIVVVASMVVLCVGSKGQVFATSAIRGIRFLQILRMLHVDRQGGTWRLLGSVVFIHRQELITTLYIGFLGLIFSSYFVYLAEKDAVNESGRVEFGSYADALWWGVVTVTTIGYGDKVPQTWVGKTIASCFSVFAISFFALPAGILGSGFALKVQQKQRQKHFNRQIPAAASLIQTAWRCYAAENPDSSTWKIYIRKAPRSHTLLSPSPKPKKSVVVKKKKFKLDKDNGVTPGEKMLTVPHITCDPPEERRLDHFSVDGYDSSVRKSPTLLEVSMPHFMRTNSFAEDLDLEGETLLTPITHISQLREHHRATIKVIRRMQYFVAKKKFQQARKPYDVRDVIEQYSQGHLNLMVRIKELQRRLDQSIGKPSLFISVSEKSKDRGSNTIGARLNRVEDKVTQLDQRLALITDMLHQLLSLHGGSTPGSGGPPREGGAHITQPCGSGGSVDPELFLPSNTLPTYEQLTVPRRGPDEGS

[6] = Inhibition of Escherichia coli topoisomerase IV ATPase activity
[7] = biological target: 5-hydroxytryptamine receptor 4 (Homo sapiens) (UniProt Q13639); experiment: Inhibition of 5-HT4 receptor (unknown origin) at 30 uM
5-hydroxytryptamine receptor 4 (Homo sapiens), sequence (Q13639 whole entry): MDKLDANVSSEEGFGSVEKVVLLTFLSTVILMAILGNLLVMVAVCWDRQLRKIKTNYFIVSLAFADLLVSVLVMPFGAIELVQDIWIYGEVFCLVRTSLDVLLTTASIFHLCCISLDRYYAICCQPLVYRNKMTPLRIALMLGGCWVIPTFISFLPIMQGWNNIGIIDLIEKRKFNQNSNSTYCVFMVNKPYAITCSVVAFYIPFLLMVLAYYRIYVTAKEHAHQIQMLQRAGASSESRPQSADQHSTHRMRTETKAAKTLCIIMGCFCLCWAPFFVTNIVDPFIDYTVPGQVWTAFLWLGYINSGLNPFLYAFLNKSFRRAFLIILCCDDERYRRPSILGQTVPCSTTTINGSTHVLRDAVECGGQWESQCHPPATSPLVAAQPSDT

Row | SMILES | solubility [1] | IC50 [2] | IC50 [3] | MIC90 (Klebsiella pneumoniae) | MIC90 (Pseudomonas aeruginosa) | MIC90 (Staphylococcus aureus) | bioavailability [4] | IC50 [5] | IC50 [6] | inhibition [7]
1 | N[C@@H](Cn1c(=O)cnc2ccc(F)cc21)[C@H]1CC[C@H](NCc2ncc3c(n2)NC(=O)CO3)CC1 | > 333 µM | > 100 µM | > 100 µM | 16 µg/mL (≈ 34.2 µM) | 4 µg/mL (≈ 8.56 µM) | 1 µg/mL (≈ 2.14 µM) | 2% | > 333 µM | 0.003 µM | 7%
2 | COc1ccc2ncc(=O)n(CCN3CCC(NCc4ccc5c(n4)NC(=O)CO5)CC3)c2c1 | > 333 µM | > 100 µM | > 100 µM | 4 µg/mL (≈ 8.61 µM) | 4 µg/mL (≈ 8.61 µM) | 0.03 µg/mL (≈ 0.0646 µM) | 18% | > 100 µM | 0.0022 µM | 99%
